Values after ≈ are worked out from the molar mass of the structure shown.
Assays:
[1] = Partition coefficient (pH 7.4); assay type: ADME; conditions: octanol/water
In short: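 1-Octanol/phosphate buffer partition at pH 7.4 and 0.1 ionic strength. The compound was equilibrated between the phases and the concentration in each phase was measured by UV spectrophotometry.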

Carbonic anhydrase 2 = Carbonic anhydrase 2 (Homo sapiens, UniProt P00918); test: Inhibitory activity against human carbonic anhydrase II using pH stat assay; assay type: functional; conditions: read-out: I50
[2] = Solubility (buffer pH 7.4); assay type: physicochemical; conditions: read-out: S
In short: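 Solubility in 50 mM phosphate buffer, pH 7.4.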

Oryctolagus cuniculus [3] = test: Tested in vivo for the IOP (intraocular pressure) recovery after 50 uL dose of 2% concentration in albino rabbits.; assay type: functional, Eye
In short: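 Conscious albino rabbits. Aqueous humor production was assessed indirectly by IOP recovery rate. A single bilateral 50-µL instillation of 2% (w/v) in 0.5% aqueous (hydroxyethyl)cellulose vehicle was given. Results are percent change from control, tested by Dunnett's two-tailed test (P<0.05).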

Oryctolagus cuniculus [4] = species: Oryctolagus cuniculus; test: Maximum fall in IOP after 50uL dose of 0.5% concentration in alpha-CT rabbit model; ns = 'no significant statistical change'; assay type: functional, organism-based
In short: (§1)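 Alpha-chymotrypsinized rabbit model of ocular hypertension. Single 50-µL bilateral instillation of a 0.5% (w/v) solution in 0.5% aqueous (hydroxyethyl)cellulose vehicle. Read-out is the fall in IOP.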

[5] = Dissociation constant (pKa) (determined in 30% EtOH/water); assay type: physicochemical
Oryctolagus cuniculus [6] = species: Oryctolagus cuniculus; test: Maximum fall in IOP after 50 uL dose of 0.5% concentration in alpha-CT rabbit model; assay type: functional; in short: as §1
Oryctolagus cuniculus [7] = species: Oryctolagus cuniculus; test: Maximum fall in IOP after 50 uL dose of 0.5% concentration in alpha-CT rabbit model.; assay type: functional; in short: as §1
Oryctolagus cuniculus [8] = species: Oryctolagus cuniculus; test: Maximum fall in IOP after 50 microL dose of 0.5% concentration in alpha-CT rabbit model.; assay type: functional; in short: as §1

Compound | D [1] | IC50 (Carbonic anhydrase 2) | solubility [2] | pKa [5] | Change from control (Oryctolagus cuniculus [3]) | Max fall in IOP (Oryctolagus cuniculus [4]) | Max fall in IOP (Oryctolagus cuniculus [6]) | Max fall in IOP (Oryctolagus cuniculus [7]) | Max fall in IOP (Oryctolagus cuniculus [8])
Nc1cc(S(N)(=O)=O)ccc1S(=O)(=O)CCO | 0.25 | 51 nM | 13200 µg/mL (≈ 47.1 mM) | 9.5 |  |  |  |  | 
NS(=O)(=O)c1ccc(SCCCO)cc1 | 6.25 | 20 nM | 1400 µg/mL (≈ 5.66 mM) | 10.2 |  |  |  |  | 
NS(=O)(=O)c1ccc(CCCO)c(F)c1 |  | 20 nM |  |  |  |  |  |  | 
NS(=O)(=O)c1ccc(SCCCO)c(Cl)c1 | 39 | 9 nM | 280 µg/mL (≈ 0.994 mM) | 9.45 |  |  |  |  | 
NS(=O)(=O)c1ccc(CCCCCO)cc1 | 11 | 8 nM | 2600 µg/mL (≈ 10.7 mM) | 10.3 | -38% |  |  |  | 
NS(=O)(=O)c1ccc(S(=O)(=O)CCCCO)c(F)c1 | 0.55 | 4 nM | 4300 µg/mL (≈ 13.8 mM) | 9.18 |  |  |  |  | 
NS(=O)(=O)c1ccc(SCCCCO)cc1 | 8.48 | 9 nM | 800 µg/mL (≈ 3.06 mM) | 10.2 |  |  |  |  | 
NS(=O)(=O)c1cc2ccc(O)cc2s1 |  |  |  |  | -31% |  |  |  | -5.4 mmHg
NS(=O)(=O)c1ccc(SCCCCO)c(F)c1 | 19 | 1.5 nM | 1000 µg/mL (≈ 3.58 mM) | 9.82 |  |  |  |  | 
NS(=O)(=O)c1ccc(S(=O)(=O)CCCO)c([N+](=O)[O-])c1 | 0.9 |  | 800 µg/mL (≈ 2.47 mM) | 8 |  |  |  |  | 
NS(=O)(=O)c1ccc(SCCO)s1 | 2.4 | 30 nM | 49000 µg/mL (≈ 205 mM) | 9.46 |  |  |  |  | 
CC(=O)Oc1ccc2cc(S(N)(=O)=O)sc2c1 |  |  |  |  | -43% |  |  |  | -5.5 mmHg
NS(=O)(=O)c1ccc(SCCCO)c([N+](=O)[O-])c1 | 9.1 | 23 nM | 100 µg/mL (≈ 0.342 mM) | 9.38 |  |  |  |  | 
NS(=O)(=O)c1ccc(S(=O)(=O)CCCO)c(F)c1 | 0.39 | 4.5 nM | 6600 µg/mL (≈ 22.2 mM) | 9.02 | -43% |  | -6.2 mmHg |  | 
NS(=O)(=O)c1ccc(CCCCO)cc1 | 3.7 | 15 nM | 14700 µg/mL (≈ 64.1 mM) | 10.3 |  |  |  |  | 
COC(=O)c1cc(S(N)(=O)=O)ccc1SCCCO | 5.5 | 700 nM | 1300 µg/mL (≈ 4.26 mM) | 9.3 | -30% |  | -4.5 mmHg |  | 
CC(C)COC(=O)OCCCS(=O)(=O)c1ccc(S(N)(=O)=O)s1 |  |  | 80 µg/mL (≈ 0.208 mM) |  |  |  |  |  | 
NS(=O)(=O)c1ccc(S(=O)(=O)CCO)cc1 | 0.14 | 24 nM | 6600 µg/mL (≈ 24.9 mM) | 9.38 | -41% |  |  | -10.8 mmHg | 
NS(=O)(=O)c1ccc(SCCO)c([N+](=O)[O-])c1 | 2.4 | 21 nM | 500 µg/mL (≈ 1.8 mM) | 9.42 |  |  |  |  | 
CC(=O)OCCCS(=O)(=O)c1ccc(S(N)(=O)=O)s1 | 1.47 | 5 nM | 920 µg/mL (≈ 2.81 mM) | 8.05 |  |  |  |  | 
NS(=O)(=O)c1ccc(S(=O)(=O)CCO)s1 | 0.29 | 6 nM | 22000 µg/mL (≈ 81.1 mM) | 8.65 |  |  |  |  | 

Further lines, with some results ahead:

D [1] | IC50 (Carbonic anhydrase 2) | solubility [2] | pKa [5] | Compound | Change from control (Oryctolagus cuniculus [3]) | Max fall in IOP (Oryctolagus cuniculus [4]) | Max fall in IOP (Oryctolagus cuniculus [6]) | Max fall in IOP (Oryctolagus cuniculus [7]) | Max fall in IOP (Oryctolagus cuniculus [8])
0.23 | 12 nM | 7200 µg/mL (≈ 25.8 mM) | 8.98 | NS(=O)(=O)c1ccc(S(=O)(=O)CCCO)cc1 | -37% | No significance |  |  | 
 |  | 14900 µg/mL (≈ 50.5 mM) | 9.35 | NS(=O)(=O)c1ccc(S(=O)(=O)CC(O)CO)cc1 (stereo not drawn) |  |  |  |  | 
0.34 | 30 nM | 33400 µg/mL (≈ 103 mM) | 9.2 | COC(=O)c1cc(S(N)(=O)=O)ccc1S(=O)(=O)CCO | -24% |  | -6.3 mmHg |  | 
0.002 | 900 nM | 53000 µg/mL (≈ 164 mM) | 9.28 | NS(=O)(=O)c1ccc(S(=O)(=O)CCCO)c(C(=O)O)c1 |  |  |  |  | 
0.5 | 20 nM | 1500 µg/mL (≈ 4.45 mM) | 8.9 | COC(=O)c1cc(S(N)(=O)=O)ccc1S(=O)(=O)CCCO |  |  |  |  | 
 |  |  | 8.2 | NS(=O)(=O)c1cc2c(s1)S(=O)(=O)CCC2O (stereo not drawn) | -40% |  |  | -6.9 mmHg | 
9.6 |  | 1600 µg/mL (≈ 6.22 mM) | 10.2 | CC(=O)OCCCc1ccc(S(N)(=O)=O)cc1 | -18% |  |  |  | -4.5 mmHg
0.01 | 10000 nM | 8800 µg/mL (≈ 30.2 mM) | 9.94 | NS(=O)(=O)c1ccc(SCCCO)c(C(=O)O)c1 |  |  |  |  | 
9.8 | 3.5 nM | 900 µg/mL (≈ 3.39 mM) | 9.64 | NS(=O)(=O)c1ccc(SCCCO)c(F)c1 | -30% |  | -3.6 mmHg |  | 
2.3 |  | 3500 µg/mL (≈ 15 mM) | 9.27 | NS(=O)(=O)c1ccc(SCCO)cc1 |  |  |  |  | 
25.2 | 20 nM | 400 µg/mL (≈ 1.45 mM) | 10 | CC(C)(O)CCSc1ccc(S(N)(=O)=O)cc1 | -51% | No significance |  |  | 
0.82 | 25 nM | 3500 µg/mL (≈ 11.4 mM) | 9.28 | CC(C)(O)CCS(=O)(=O)c1ccc(S(N)(=O)=O)cc1 |  |  |  |  | 
0.25 | 5 nM | 3300 µg/mL (≈ 11.6 mM) | 9 | NS(=O)(=O)c1ccc(S(=O)(=O)CCO)c(F)c1 | -37% | No significance |  |  | 
0.44 | 6 nM | 14600 µg/mL (≈ 51.2 mM) | 8.32 | NS(=O)(=O)c1ccc(S(=O)(=O)CCCO)s1 |  |  |  |  | 
5.3 | 9 nM | 6000 µg/mL (≈ 23.9 mM) | 9.76 | NS(=O)(=O)c1ccc(SCCO)c(F)c1 | -34% | No significance |  |  | 
0.46 | 2.3 nM | 9900 µg/mL (≈ 33.1 mM) | 8.67 | NS(=O)(=O)c1ccc(S(=O)(=O)CCCCO)s1 |  |  |  |  | 
1.3 | 5.5 nM | 880 µg/mL (≈ 2.81 mM) | 8.65 | CC(=O)OCCS(=O)(=O)c1ccc(S(N)(=O)=O)s1 |  |  |  |  | 
0.01 |  | 9300 µg/mL (≈ 33.5 mM) | 10.4 | NS(=O)(=O)c1ccc(SCCO)c(C(=O)O)c1 |  |  |  |  | 
7 | 10 nM | 9500 µg/mL (≈ 37.5 mM) | 9.32 | NS(=O)(=O)c1ccc(SCCCO)s1 |  |  |  |  | 
0.25 | 7 nM | 2100 µg/mL (≈ 7.16 mM) | 9.6 | NS(=O)(=O)c1ccc(S(=O)(=O)CCCCO)cc1 |  |  |  |  | 
1.48 | 64 nM | 20000 µg/mL (≈ 92.9 mM) | 10.2 | NS(=O)(=O)c1ccc(CCCO)cc1 |  |  |  |  | 
0.33 | 23 nM | 8400 µg/mL (≈ 28.5 mM) | 9.15 | Nc1cc(S(N)(=O)=O)ccc1S(=O)(=O)CCCO |  |  |  |  | 
10.9 | 4.3 nM | 600 µg/mL (≈ 2.18 mM) | 9.25 | NS(=O)(=O)c1ccc(SCCCCCO)cc1 |  |  |  |  | 
73 |  | 1200 µg/mL (≈ 4.21 mM) | 10.3 | CC(=O)OCCCCCc1ccc(S(N)(=O)=O)cc1 | -33% |  |  | -6.4 mmHg | 
0.45 | 18 nM |  | 9.3 | CC(C)CNCCCS(=O)(=O)c1ccc(S(N)(=O)=O)s1 |  |  |  |  | 
0.72 | 4.5 nM | 970 µg/mL (≈ 2.71 mM) | 8.1 | COCC(=O)OCCCS(=O)(=O)c1ccc(S(N)(=O)=O)s1 |  |  |  |  | 
 |  | 8000 µg/mL (≈ 29.5 mM) | 10.5 | CC(=O)OCCCCc1ccc(S(N)(=O)=O)cc1 |  |  |  |  | 
9 | 3 nM | 9300 µg/mL (≈ 34.8 mM) | 9.5 | NS(=O)(=O)c1ccc(SCCCCO)s1 |  |  |  |  | 
